In assay [1] the target is T1, Prostaglandin G/H synthase 2 (Rattus norvegicus, UniProt P35355).
T1 sequence (P35355 whole entry): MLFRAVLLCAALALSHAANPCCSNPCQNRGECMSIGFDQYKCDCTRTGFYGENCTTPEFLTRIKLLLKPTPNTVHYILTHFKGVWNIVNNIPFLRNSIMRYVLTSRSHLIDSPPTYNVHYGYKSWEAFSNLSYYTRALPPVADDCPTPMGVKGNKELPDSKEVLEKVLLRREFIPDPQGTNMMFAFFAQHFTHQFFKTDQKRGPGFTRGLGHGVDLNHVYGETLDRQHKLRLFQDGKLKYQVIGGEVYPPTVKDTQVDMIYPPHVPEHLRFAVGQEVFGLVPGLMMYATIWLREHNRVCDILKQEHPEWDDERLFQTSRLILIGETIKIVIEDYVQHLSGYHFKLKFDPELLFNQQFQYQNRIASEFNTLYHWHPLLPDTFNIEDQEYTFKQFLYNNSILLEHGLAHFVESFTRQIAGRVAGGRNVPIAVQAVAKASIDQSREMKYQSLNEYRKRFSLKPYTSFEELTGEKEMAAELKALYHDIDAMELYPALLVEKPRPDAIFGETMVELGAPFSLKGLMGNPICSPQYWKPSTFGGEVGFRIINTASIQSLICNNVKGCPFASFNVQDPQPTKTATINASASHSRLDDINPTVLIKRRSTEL
The assay can be described thus: Inhibition of COX2 in rat abdominal macrophages assessed as PGE2 production pretreated for 30 mins followed by addition of 10 uM arachidonic acid as substrate for 20 mins by EIA.

Assay [2] has as its system A549. The assay can be described thus: Cell cycle arrest in human A549 cells assessed as accumulation at G2 phase at 1 uM after 72 hrs by propidium iodide staining based flow cytometry (reference value: 3.88%). In kind it is functional.
Assay [3] concerns A549. As to the kind of experiment: Induction of apoptosis in human A549 cells after 3 days by annexinV-APC/7-AAD staining based flow cytometry. It counts as functional, cell-based.
In assay [4] the target is T2, Polyunsaturated fatty acid 5-lipoxygenase (Rattus norvegicus, UniProt P12527).
T2 sequence (P12527 whole entry): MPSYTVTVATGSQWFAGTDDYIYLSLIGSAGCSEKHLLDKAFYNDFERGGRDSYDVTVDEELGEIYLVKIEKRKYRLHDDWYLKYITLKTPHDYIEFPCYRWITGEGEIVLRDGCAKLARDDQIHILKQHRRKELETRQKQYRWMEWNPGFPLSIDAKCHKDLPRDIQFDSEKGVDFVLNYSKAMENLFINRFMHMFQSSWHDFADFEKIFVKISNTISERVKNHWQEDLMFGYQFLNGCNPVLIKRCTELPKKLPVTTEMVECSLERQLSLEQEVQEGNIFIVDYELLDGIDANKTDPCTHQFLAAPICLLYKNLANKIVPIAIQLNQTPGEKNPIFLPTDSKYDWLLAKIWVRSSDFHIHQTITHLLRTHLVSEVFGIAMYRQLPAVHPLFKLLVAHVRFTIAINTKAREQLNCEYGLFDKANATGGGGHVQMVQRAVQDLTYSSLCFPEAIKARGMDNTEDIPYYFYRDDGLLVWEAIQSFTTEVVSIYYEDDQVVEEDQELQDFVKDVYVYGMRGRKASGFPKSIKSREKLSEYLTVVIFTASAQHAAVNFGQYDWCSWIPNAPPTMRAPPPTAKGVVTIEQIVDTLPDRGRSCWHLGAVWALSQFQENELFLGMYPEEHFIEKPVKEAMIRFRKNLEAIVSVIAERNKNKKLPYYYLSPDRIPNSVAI
As to the kind of experiment: Inhibition of 5-LOX in Sprague-Dawley rat leukocytes assessed as A23187 stimulated LTB4 production pretreated for 30 mins followed by addition of A23187 for 30 mins by EIA. It counts as cell-based. In outline: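 Rat peritoneal leukocytes collected from Sprague-Dawley rats primed i.p. with 0.2% glycogen (20 mL/kg). Cells in Hanks solution plated at 1.0×10^6/well and held 10 min at 37 °C. Pretreated 30 min with L-cysteine (10 mM), indomethacin (1 mg/L) and compound or DMSO. A23187 added for 30 min. LTB4 in the clarified supernatant measured by EIA; % inhibition from OD; IC50 by Bliss method.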

The subject of assay [5] is A549. As to the kind of experiment: Cell cycle arrest in human A549 cells assessed as accumulation at G2 phase after 72 hrs by propidium iodide staining based flow cytometry. It counts as functional.
For assay [6], the system named is A549. The assay can be described thus: Induction of apoptosis in human A549 cells assessed as late apoptotic cells at 5 uM after 72 hrs by annexinV-APC/7-AAD staining based flow cytometry (reference value: 1.81%). It counts as functional.

pIC50: −log10 of the molar value.

With `CS(=O)(=O)c1ccc(-c2nc(SCCCOC(=O)/C=C/c3ccc(O)c(O)c3)nn2-c2ccc(F)cc2)cc1`, the values for the pIC50 in assay [1] and in assay [4] were 6.74 and 6.15, respectively. For the same compound, the Activity in the assay on A549 [2] is 7.24%; with A549 [3] it was “Dose-dependent effect”; with A549 [5] it was “Dose-dependent effect”; in the assay with A549 [6], 6.37%.

(Values after ChEMBL document CHEMBL3745688, “Discovery of novel hybrids of diaryl-1,2,4-triazoles and caffeic acid as dual inhibitors of cyclooxygenase-2 and 5-lipoxygenase for cancer therapy” (Eur J Med Chem, 2016).)
